Converted amounts (≈) assume the structure as drawn. The source made the active and inactive calls. No cut-off for these calls is given here.
How the values were obtained:
[1] = test system: MKN-45; assay: Cytotoxicity against human MKN45 cells after 72 hrs by MTT assay; format: functional, cell-based; conditions: MKN-45, 72 h
[2] = Cytotoxicity against human NPC-TW01 cells after 72 hrs by MTT assay; format: functional, cell-based; conditions: NPC-TW01, 72 h
Outline: (§1)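 2 × 10⁴ cells/well seeded 12 h before dosing; serial dilutions added at final 0.5 nM to […] for 72 h. Medium then replaced, MTT (5 mg/mL stock, 10 µL) added for 4 h at 37 °C, formazan dissolved in DMSO, absorbance read at 570 nm. Means of at least three independent experiments.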

[3] = test system: HUVEC; assay: Cytotoxicity against HUVEC cells after 72 hrs by MTT assay; format: cell-based; conditions: Homo sapiens
[4] = test system: NCI-H838; assay: Cytotoxicity against human NCI-H838 cells after 72 hrs by MTT assay; format: functional, cell-based; conditions: NCI-H838, 72 h
Outline: as §1, with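 “nm. Viability plotted against untreated control; IC50 = 50% growth inhibition.” for “nm.”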

[5] = test system: CHO-K1; assay: Selectivity index, ratio of IC50 for CHOK1 cells to IC50 for human NPC-TW01 cells; format: functional
Outline: (§2)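 Selectivity index taken as the ratio between IC50 in the normal line (HUV-EC-C or CHO-K1) and IC50 in NPC-TW01. Each IC50 came from a 72 h MTT assay, with final concentrations of 0.5 nM to […].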

[6] = test system: NPC-TW01; assay: Induction of apoptosis in human NPC-TW01 cells assessed as chromosomal condensation by fluorescence microscopy; format: functional, cell-based
Outline: (§3)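 NPC-TW01 cells grown on coverslips and exposed to compound at 1 µM for 24 h, washed in PBS, then fixed in 4% paraformaldehyde. For tubulin, cells were permeabilized (0.1% Triton X-100), blocked (0.1% BSA), and incubated 45 min at room temperature with anti-β-tubulin (1:200), followed by PE-goat anti-mouse IgG (1:100). For chromosomes, cells were stained with Hoechst 33258. Imaged by laser-scanning confocal microscopy.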

[7] = Cytotoxicity against human Hep3B cells after 72 hrs by MTT assay; format: functional, cell-based, Hep 3B2
[8] = Solubility in PBS buffer; format: physicochemical
[9] = test system: NPC-TW01; assay: Induction of morphological changes in human NPC-TW01 cells assessed as microtubule aggregation around nuclei at 1 uM by confocal microscopy; format: functional, cell-based; outline: as §3
[10] = Cytotoxicity against human MES-SA cells after 72 hrs by MTT assay; format: functional, cell-based
Outline: as §1, with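 “nm. Viability plotted against untreated control; IC50 = 50% growth inhibition.” for “nm.”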

[11] = test system: A498; assay: Cytotoxicity against human A498 cells after 72 hrs by MTT assay; format: functional, cell-based; conditions: A498, 72 h
[12] = test system: HUVEC; assay: Selectivity index, ratio of IC50 for HUVEC cells to IC50 for human NPC-TW01 cells; format: functional; outline: as §2
[13] = Cytotoxicity against CHOK1 cells after 72 hrs by MTT assay; format: cell-based; conditions: Cricetulus griseus, CHO-K1, 72 h
[14] = test system: HCT-116; assay: Cytotoxicity against human HCT116 cells after 72 hrs by MTT assay; format: functional, cell-based; conditions: HCT-116, 72 h
Outline: as §1, with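 “nm. Viability plotted against untreated control; IC50 = 50% growth inhibition.” for “nm.”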

| SMILES | solubility [8] [µg/mL] | IC50 [1] [nM] | IC50 [2] [nM] | IC50 [3] [nM] | IC50 [4] [nM] | Selectivity Index [5] | Activity [6] | IC50 [7] [nM] | Activity [9] | IC50 [10] [nM] | IC50 [11] [nM] | Selectivity Index [12] | IC50 [13] [nM] | IC50 [14] [nM] |
| --- | --- | --- | --- | --- | --- | --- | --- | --- | --- | --- | --- | --- | --- | --- |
| CO[C@@H]1O[C@H](CO)[C@@H](O)[C@H](O)[C@H]1OC(=O)CCC(=O)O[C@@H](C(=O)O[C@H]1C[C@@]2(O)[C@@H](OC(=O)c3ccccc3)[C@@H]3[C@]4(OC(C)=O)CO[C@@H]4C[C@H](O)[C@@]3(C)C(=O)[C@H](OC(C)=O)C(=C1C)C2(C)C)[C@@H](NC(=O)c1ccccc1)c1ccccc1 | 53 (≈ 46.9 µM) | > 100000 | 25 | > 100000 | 82 | > 250 | Active | 100000 | Active | 82 | > 100000 | > 250 | > 100000 | 100 |
| CO[C@@H]1O[C@H](C(=O)O)[C@@H](O)[C@H](O)[C@H]1OC(=O)CCC(=O)O[C@@H](C(=O)O[C@H]1C[C@@]2(O)[C@@H](OC(=O)c3ccccc3)[C@@H]3[C@]4(OC(C)=O)CO[C@@H]4C[C@H](O)[C@@]3(C)C(=O)[C@H](OC(C)=O)C(=C1C)C2(C)C)[C@@H](NC(=O)c1ccccc1)c1ccccc1 | 104 (≈ 90.9 µM) | > 100000 | 67 | > 100000 | 267 | > 670 | – | > 100000 | – | 95 | > 100000 | > 670 | > 100000 | 452 |
| CC(=O)O[C@H]1C(=O)[C@@]2(C)[C@H]([C@H](OC(=O)c3ccccc3)[C@]3(O)C[C@H](OC(=O)[C@H](O)[C@@H](NC(=O)c4ccccc4)c4ccccc4)C(C)=C1C3(C)C)[C@]1(OC(C)=O)CO[C@@H]1C[C@@H]2O [PACLITAXEL] | < 0.4 | 89100 | – | 5140 | 26 | – | – | 7260 | – | 8 | 8810 | – | 16000 | 61 |

Now from value to compound, other results behind:

| solubility [8] [µg/mL] | SMILES | IC50 [1] [nM] | IC50 [2] [nM] | IC50 [3] [nM] | IC50 [4] [nM] | Selectivity Index [5] | Activity [6] | IC50 [7] [nM] | Activity [9] | IC50 [10] [nM] | IC50 [11] [nM] | Selectivity Index [12] | IC50 [13] [nM] | IC50 [14] [nM] |
| --- | --- | --- | --- | --- | --- | --- | --- | --- | --- | --- | --- | --- | --- | --- |
| 137 (≈ 121 µM) | CO[C@@H]1O[C@H](C(=O)O)[C@@H](O)[C@H](O)[C@H]1OCCCC(=O)O[C@@H](C(=O)O[C@H]1C[C@@]2(O)[C@@H](OC(=O)c3ccccc3)[C@@H]3[C@]4(OC(C)=O)CO[C@@H]4C[C@H](O)[C@@]3(C)C(=O)[C@H](OC(C)=O)C(=C1C)C2(C)C)[C@@H](NC(=O)c1ccccc1)c1ccccc1 | > 100000 | 67 | 44000 | 181 | 2790 | – | > 100000 | – | 201 | > 100000 | 1520 | 24000 | 469 |
| 80 (≈ 71.7 µM) | CO[C@@H]1O[C@H](CO)[C@@H](O)[C@H](O)[C@H]1OCCCC(=O)O[C@@H](C(=O)O[C@H]1C[C@@]2(O)[C@@H](OC(=O)c3ccccc3)[C@@H]3[C@]4(OC(C)=O)CO[C@@H]4C[C@H](O)[C@@]3(C)C(=O)[C@H](OC(C)=O)C(=C1C)C2(C)C)[C@@H](NC(=O)c1ccccc1)c1ccccc1 | > 100000 | 78 | > 100000 | 374 | > 780 | – | > 100000 | – | 174 | > 100000 | > 780 | > 100000 | 480 |

From ChEMBL document CHEMBL1140842 (J Med Chem, 2008)
